Assay results: ChEMBL document CHEMBL1122663, “Oligonucleotide structural parameters that influence binding of 5'-O-triphosphoadenylyl-(2'----5')-adenylyl-(2'----5')-adenosine to the 5'-O-triphosphoadenylyl-(2'----5')-adenylyl-(2'----5')-adenosine dependent endoribonuclease: chain length, phosphorylation state, and heterocyclic base” (J Med Chem, 1984)

Columns and labels:
[1] = molecular target: T1, 2-5A-dependent ribonuclease (Mus musculus) (UniProt Q05921); test: Molar concentration required to displace 50% of the radiolabeled probe from 2-5A (Adenosine dependent endoribonuclease) in endonuclease-nitrocellulose complex
T1 sequence (whole entry): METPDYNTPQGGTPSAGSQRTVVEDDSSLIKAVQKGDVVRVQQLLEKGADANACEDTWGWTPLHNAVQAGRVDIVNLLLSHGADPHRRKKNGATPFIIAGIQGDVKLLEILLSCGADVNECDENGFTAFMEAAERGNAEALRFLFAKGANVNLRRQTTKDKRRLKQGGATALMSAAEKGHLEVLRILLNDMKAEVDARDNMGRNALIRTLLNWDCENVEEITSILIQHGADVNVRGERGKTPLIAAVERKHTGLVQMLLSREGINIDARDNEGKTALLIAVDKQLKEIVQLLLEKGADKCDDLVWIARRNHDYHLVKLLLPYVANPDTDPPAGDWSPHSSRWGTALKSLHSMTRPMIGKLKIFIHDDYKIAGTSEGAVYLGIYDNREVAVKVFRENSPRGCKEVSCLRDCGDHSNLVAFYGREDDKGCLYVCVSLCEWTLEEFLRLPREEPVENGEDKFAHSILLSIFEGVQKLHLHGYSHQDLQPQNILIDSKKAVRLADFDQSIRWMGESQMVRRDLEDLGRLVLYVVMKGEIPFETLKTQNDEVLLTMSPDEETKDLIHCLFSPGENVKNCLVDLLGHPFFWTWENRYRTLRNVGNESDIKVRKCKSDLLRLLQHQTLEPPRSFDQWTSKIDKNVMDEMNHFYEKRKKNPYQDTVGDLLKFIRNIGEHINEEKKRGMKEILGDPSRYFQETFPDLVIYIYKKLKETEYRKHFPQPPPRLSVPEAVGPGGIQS
Procedure, shortened: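 Radiobinding assay of Knight et al. on the 2-5A-dependent endoribonuclease from mouse L cells. Oligomer is added against the radiolabeled probe ppp5'A2'p5'A2'p5'A2'p5'A3'[³²P]p5'C3'p. The value is the oligomer concentration that prevents 50% of the added probe from binding the endonuclease.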

[2] = molecular target: T1, 2-5A-dependent ribonuclease (Mus musculus); test: Molar concentration needed to give 50% prevention of 2-5A (Adenosine dependent endoribonuclease)

A Concentration [1] of 4e-06 was found for `Nc1ncnc2c1ncn2[C@@H]1O[C@H](COP(=O)(O)O[C@@H]2[C@H](O)[C@@H](COP(=O)(O)O)O[C@H]2n2cnc3c(N)ncnc32)[C@@H](OP(=O)(O)O)[C@H]1O` in this work.
A Concentration [2] of over 0.0001 and a Concentration [1] of 1.1e-06 were found for `O=c1ccn(C2O[C@H](COP(=O)(O)O[C@H]3C(n4ccc(=O)[nH]c4=O)O[C@H](COP(=O)(O)O[C@H]4C(n5ccc(=O)[nH]c5=O)O[C@H](COP(=O)(O)O)[C@H]4O)[C@H]3O)[C@@H](O)[C@H]2O)c(=O)[nH]1` (some centres undefined) in this work.
A Concentration [1] of 1e-09 was found for `Nc1ncnc2c1ncn2C1O[C@H](COP(=O)(O)O[C@H]2C(n3cnc4c(N)ncnc43)O[C@H](COP(=O)(O)O[C@H]3C(n4cnc5c(N)ncnc54)O[C@H](COP(=O)(O)O[C@H]4C(n5cnc6c(N)ncnc65)O[C@H](COP(=O)(O)O[C@H]5C(n6cnc7c(N)ncnc76)O[C@H](COP(=O)(O)O[C@H]6C(n7cnc8c(N)ncnc87)O[C@H](COP(=O)(O)O)[C@H]6O)[C@H]5O)[C@H]4O)[C@H]3O)[C@H]2O)[C@@H](O)[C@H]1O` (some centres undefined) in this work.
A Concentration [2] of over 0.0001 and a Concentration [1] of 3.3e-06 were found for `O=P(O)(O)OC[C@H]1OC(n2cnc3c(O)ncnc32)[C@H](OP(=O)(O)OC[C@H]2OC(n3cnc4c(O)ncnc43)[C@H](OP(=O)(O)OC[C@H]3OC(n4cnc5c(O)ncnc54)[C@H](O)[C@@H]3O)[C@@H]2O)[C@@H]1O` (some centres undefined) in this work.
A Concentration [1] of 2e-09 was found for `Nc1ncnc2c1ncn2[C@@H]1O[C@H](COP(=O)(O)O[C@@H]2[C@H](O)[C@@H](COP(=O)(O)O[C@@H]3[C@H](O)[C@@H](COP(=O)(O)O)O[C@H]3n3cnc4c(N)ncnc43)O[C@H]2n2cnc3c(N)ncnc32)[C@@H](O)[C@H]1O` (stereo in doubt; 11) in this work.
A Concentration [2] of 7e-06 and a Concentration [1] of 1.3e-08 were found for `Nc1ncnc2c1ncn2C1O[C@H](COP(=O)(O)O[C@H]2C(n3cnc4c(N)ncnc43)O[C@H](COP(=O)(O)O[C@H]3C(n4cnc5c(N)ncnc54)O[C@H](COP(=O)(O)O[C@H]4C(n5cnc6c(N)ncnc65)O[C@H](COP(=O)(O)O[C@H]5C(n6cnc7c(N)ncnc76)O[C@H](CO)[C@H]5O)[C@H]4O)[C@H]3O)[C@H]2O)[C@@H](O)[C@H]1O` (some centres undefined) in this work.
A Concentration [1] of 5e-10 was found for `Nc1ncnc2c1ncn2[C@@H]1O[C@H](COP(=O)(O)O[C@@H]2[C@H](O)[C@@H](COP(=O)(O)O[C@@H]3[C@H](O)[C@@H](COP(=O)(O)OP(=O)(O)OP(=O)(O)O)O[C@H]3n3cnc4c(N)ncnc43)O[C@H]2n2cnc3c(N)ncnc32)[C@@H](O)[C@H]1O` in this work.
A Concentration [1] of 1.3e-08 was found for `Nc1ncnc2c1ncn2C1O[C@H](COP(=O)(O)O[C@H]2C(n3cnc4c(N)ncnc43)O[C@H](COP(=O)(O)O[C@H]3C(n4cnc5c(N)ncnc54)O[C@H](COP(=O)(O)O[C@H]4C(n5cnc6c(N)ncnc65)O[C@H](COP(=O)(O)O[C@H]5C(n6cnc7c(N)ncnc76)O[C@H](COP(=O)(O)O[C@H]6C(n7cnc8c(N)ncnc87)O[C@H](CO)[C@H]6O)[C@H]5O)[C@H]4O)[C@H]3O)[C@H]2O)[C@@H](O)[C@H]1O` (some centres undefined) in this work.
A Concentration [2] of 5e-07 and a Concentration [1] of 9e-10 were found for `Nc1ncnc2c1ncn2C1O[C@H](COP(=O)(O)O[C@H]2C(n3cnc4c(N)ncnc43)O[C@H](COP(=O)(O)O[C@H]3C(n4cnc5c(N)ncnc54)O[C@H](COP(=O)(O)O[C@H]4C(n5cnc6c(N)ncnc65)O[C@H](COP(=O)(O)O[C@H]5C(n6cnc7c(N)ncnc76)O[C@H](COP(=O)(O)O)[C@H]5O)[C@H]4O)[C@H]3O)[C@H]2O)[C@@H](O)[C@H]1O` (some centres undefined) in this work.
A Concentration [2] of over 0.0002 and a Concentration [1] of 2e-05 were found for `Nc1ncnc2c1ncn2C1O[C@H](COP(=O)(O)O[C@H]2C(n3cnc4c(N)ncnc43)O[C@H](COP(=O)(O)O)[C@H]2O)[C@@H](O)[C@H]1O` (some centres undefined) in this work.
A Concentration [2] of over 0.00013 and a Concentration [1] of 2.6e-07 were found for `O=P(O)(O)OP(=O)(O)OP(=O)(O)OCC1OC(n2cnc3c(O)ncnc32)C(OP(=O)(O)OCC2OC(n3cnc4c(O)ncnc43)C(OP(=O)(O)OC[C@H]3OC(n4cnc5c(O)ncnc54)[C@H](O)[C@@H]3O)C2O)C1O` (some centres undefined) in this work.
A Concentration [2] of over 0.001 was found for `Nc1ncnc2c1ncn2C1OC(CO)C(O)C1OP(=O)(O)OC[C@H]1OC(n2cnc3c(N)ncnc32)[C@H](O)[C@@H]1O` (some centres undefined) in this work.
A Concentration [2] of 1e-06 and a Concentration [1] of 8e-10 were found for `Nc1ncnc2c1ncn2[C@@H]1O[C@H](COP(=O)(O)O[C@@H]2[C@H](O)[C@@H](COP(=O)(O)O[C@@H]3[C@H](O)[C@@H](COP(=O)(O)O)O[C@H]3n3cnc4c(N)ncnc43)O[C@H]2n2cnc3c(N)ncnc32)[C@@H](O)[C@H]1O` (stereo in doubt; 2) in this work.
A Concentration [1] of 4e-07 was found for `Nc1ncnc2c1ncn2[C@@H]1O[C@H](COP(=O)(O)O[C@@H]2[C@H](O)[C@@H](COP(=O)(O)O)O[C@H]2n2cnc3c(N)ncnc32)[C@@H](O)[C@H]1OP(=O)(O)O` in this work.
A Concentration [2] of over 0.0001 and a Concentration [1] of 3.3e-06 were found for `Nc1ccn(C2O[C@H](COP(=O)(O)O[C@H]3C(n4ccc(N)nc4=O)O[C@H](COP(=O)(O)O[C@H]4C(n5ccc(N)nc5=O)O[C@H](COP(=O)(O)O)[C@H]4O)[C@H]3O)[C@@H](O)[C@H]2O)c(=O)n1` (some centres undefined) in this work.
A Concentration [2] of 1e-05 and a Concentration [1] of 2.2e-08 were found for `Nc1ncnc2c1ncn2[C@@H]1O[C@H](COP(=O)(O)O[C@@H]2[C@H](O)[C@@H](COP(=O)(O)O[C@@H]3[C@H](O)[C@@H](COP(=O)(O)O[C@@H]4[C@H](O)[C@@H](CO)O[C@H]4n4cnc5c(N)ncnc54)O[C@H]3n3cnc4c(N)ncnc43)O[C@H]2n2cnc3c(N)ncnc32)[C@@H](O)[C@H]1O` in this work.
A Concentration [2] of over 0.0001 and a Concentration [1] of 8e-07 were found for `Nc1ncnc2c1ncn2[C@@H]1O[C@H](COP(=O)(O)O[C@@H]2[C@H](O)[C@@H](COP(=O)(O)O[C@@H]3[C@H](O)[C@@H](CO)O[C@H]3n3cnc4c(N)ncnc43)O[C@H]2n2cnc3c(N)ncnc32)[C@@H](O)[C@H]1O` in this work.
A Concentration [2] of 1e-06 and a Concentration [1] of 7e-10 were found for `Nc1ncnc2c1ncn2[C@@H]1O[C@H](COP(=O)(O)O[C@@H]2[C@H](O)[C@@H](COP(=O)(O)O[C@@H]3[C@H](O)[C@@H](COP(=O)(O)O[C@@H]4[C@H](O)[C@@H](COP(=O)(O)O)O[C@H]4n4cnc5c(N)ncnc54)O[C@H]3n3cnc4c(N)ncnc43)O[C@H]2n2cnc3c(N)ncnc32)[C@@H](O)[C@H]1O` in this work.
